The test system of series [1] is HT-29. The experiment in a line: Cytotoxicity against human HT-29 cells after 48 hrs by MTT assay. As to conditions: HT-29, 48 h. The format is functional, cell-based. In outline:
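HT-29 cells grown in McCoy's 5A with 10% fetal calf serum and 1% Pen-Strep, seeded at 1 × 10⁴ cells/well 24 h before dosing. Tested with or without snake (Agkistrodon piscivorus piscivorus) venom sPLA₂ at 5 nM final. Exposure was 24 h, then a wash and 48 h in complete medium before MTT viability. Mean ± SD, n = 3 or more.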
(Tetrazolium assays rely on reduction of a dye to a coloured formazan, in cell work by metabolically active cells.)

For series [2], the system named is HT-29. The experiment in a line: Cytotoxicity against human HT-29 cells after 48 hrs by MTT assay in presence of Agkistrodon piscivorus piscivorus venom sPLA2. As to conditions: HT-29, 48 h. The format is functional, cell-based. In outline:
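HT-29 cells (McCoy's 5A, 10% fetal calf serum) plated at 1 × 10⁴ cells/well 24 h before dosing. Liposomal prodrugs diluted in PBS, lipid concentration set by phosphorus analysis; snake venom sPLA₂ added to a final 5 nM. Cells exposed for 24 h, washed, then kept in complete medium another 48 h. Viability read by MTT, mean ± SD, n ≥ 3.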

The next series relates to COLO 205. Kind of series: Cytotoxicity against human COLO205 cells after 48 hrs by MTT assay. The format is functional, cell-based. As to conditions: COLO 205, 48 h. Summed up: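 Colo205 cells grown in RPMI 1640 with 10% fetal calf serum and 1% Pen-Strep at 5% CO₂, seeded at 2 × 10⁴ cells/well 24 h before treatment. Dosing used conditioned medium carrying about 100 ng/mL sPLA₂ IIA. Exposure was 24 h, then a wash and 48 h in complete medium before MTT. Reported as mean ± SD, n = 3 or more.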

The nature of series [3]: Cytotoxicity against human MT3 cells after 48 hrs by MTT assay. It is filed as functional, cell-based. As to conditions: MT-3, 48 h. In outline:
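MT-3 breast cancer cells grown in RPMI 1640 with 10% fetal calf serum and 1% Pen-Strep at 5% CO₂, plated at 1 × 10⁴ cells/well 24 h ahead. Retinoids were given in DMSO/water, final DMSO ≤0.5%. Exposure was 24 h, then a wash and 48 h in complete medium before MTT. Mean ± SD, n = 3.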

A short description of series [4]: Inhibition of sPLA2 from Naja mossambica mossambica by fluorescence technique.
The nature of series [5]: Stability assessed as compound degradation after 48 hrs by MALDI-TOF MS analysis in presence of Naja mossambica mossambica venom sPLA2. The format is ADME. In outline:
(§1)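 Incubated with purified snake venom sPLA₂ at 37 °C, stirred and shielded from light, for 48 h. Extracts mixed with DHB matrix (DPPG included) and analysed by MALDI-TOF MS for remaining prodrug.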

A short description of series [6]: Stability assessed as compound degradation after 48 hrs by MALDI-TOF MS analysis in presence of Agkistrodon piscivorus piscivorus venom sPLA2. It is filed as ADME. In outline: as §1

Where only a bound is given, the exact number is not on record here.

For the molecule `CCCCCCCCCCCCCCCCCCOC[C@H](COP(=O)(O)OC[C@H](O)CO)OC(=O)CCCCCCCCCCCCCCCCC`, the IC50 – broadly, the concentration at which inhibition is half-maximal – in the series on HT-29 [1] was > 200 µM; with HT-29 [2], 9 µM; in the series on COLO 205, 33 µM.

Turning to `CCCCCCCCCCCCCCCCCC(=O)OC[C@H](COP(=O)(O)OC[C@H](O)CO)OC(=O)CCCCCCCCCCCCCCCCC`, the IC50 with HT-29 [1] is > 200 µM; in the series on HT-29 [2], 25 µM; in the series with COLO 205, 54 µM.

On to `CCCCCCCCc1ccc(-c2ccc(C(=O)OCCCCCC(=O)O)cc2)cc1`, for which the IC50 in series [3] was 14 µM; in the series with HT-29 [1], > 200 µM; in the series on COLO 205, 127 µM.

On to `CCCCCCCCCCCCCCCCCC(=O)OC[C@@H](O)COP(=O)(O)OCC(O)CO` (some centres not stated), for which the IC50 came out at 7 µM with HT-29 [1] and 22 µM in the series with COLO 205.

Consider `CC1=C(/C=C/C(C)=C/C=C/C(C)=C/C(=O)OCCCCCC(=O)O)C(C)(C)CCC1`, for which the IC50 in series [3] was found to be 17 µM; in the series on HT-29 [1] it was 3.6 µM; in series [4] it was 8 µM; with COLO 205 it was 17 µM. In addition, the affinity in series [4], expressed as Ki, was 6 µM.

Consider `CCCCCCCCCCCCCCCCCCOC[C@@H](O)COP(=O)(O)OC[C@@H](O)CO`, for which the IC50 was found to be 11 µM in the series with HT-29 [1] and 25 µM in the series on COLO 205.

Regarding `CCCCCCCCCCCCCCCCCC(=O)OC[C@H](COP(=O)([O-])OC[C@@H](O)CO)OC(=O)CCCCCOC(=O)c1ccc(-c2ccc(CCCCCCCC)cc2)cc1.[Na+]`, the Stability entry in series [5] and in series [6] was “Unstable” in each case. The IC50 is > 200 µM in the series on HT-29 [1], 8 µM with HT-29 [2] and 19 µM in the series with COLO 205.

As for `CCCCCCCCCCCCCCCCCCOC[C@H](COP(=O)([O-])OC[C@@H](O)CO)OC(=O)CCCCCOC(=O)c1ccc(-c2ccc(CCCCCCCC)cc2)cc1.[Na+]`, the Stability result in series [5] and in series [6] was “Unstable” each time. In addition, the IC50 in the series with HT-29 [1] is > 200 µM; in the series on HT-29 [2], 3 µM; in the series on COLO 205, 7 µM.

Consider `CCCCCCCCCCCCCCCCCC(=O)OC[C@H](COP(=O)([O-])OC[C@@H](O)CO)OC(=O)CCCCCOC(=O)/C=C(C)/C=C/C=C(C)/C=C/C1=C(C)CCCC1(C)C.[Na+]`, for which the Stability result in series [5] and in series [6] was “Unstable” throughout. For the same molecule, the values for the IC50 in the series with HT-29 [1], in the series with HT-29 [2] and with COLO 205 were > 200 µM, 6 µM and 12 µM, respectively.

On to `CCCCCCCCCCCCCCCCCCOC[C@H](COP(=O)([O-])OC[C@@H](O)CO)OC(=O)CCCCCOC(=O)/C=C(C)/C=C/C=C(C)/C=C/C1=C(C)CCCC1(C)C.[Na+]`, for which the IC50 in the series on HT-29 [1] is > 200 µM; in the series on HT-29 [2] it was 7 µM; in the series on COLO 205 it was 16 µM. Moreover, the Stability result in series [6] was “Unstable”.

In the case of `CCCCCCCCc1ccc(-c2ccc(C(=O)O)cc2)cc1`, the IC50 in series [3] was 51 µM; with HT-29 [1], > 200 µM; in the series with COLO 205 it was > 200 µM.

Take `CCCCCCCCCCCCCCCCCC(=O)O` [STEARIC ACID]: the IC50 with HT-29 [1] and in the series with COLO 205 was > 200 µM each time.

On to `CC1=C(/C=C/C(C)=C/C=C/C(C)=C/C(=O)O)C(C)(C)CCC1` [TRETINOIN], for which the IC50 in series [3] turned out to be 30 µM; in the series on HT-29 [1], 4.3 µM; in series [4], 15 µM; in the series with COLO 205 it was 37 µM. Also, in series [4], the affinity corresponds to a Ki of 11 µM.

For the origin of these results see ChEMBL document CHEMBL1157134, “Liposomal formulation of retinoids designed for enzyme triggered release” (J Med Chem, 2010).
